Screening data deposited in PubChem BioAssay by The Scripps Research Institute Molecular Screening Center.
LEDGF integ inh: blockers of LEDGF/p75-dependent integrase strand transfer – biochemical, TR-FRET, high throughput, primary screen | HIV-1 integrase (with human LEDGF/p75) | TR-FRET IN-LEDGF/p75 DNA integration, Eu/Cy5 | 370,000 tested, 0.64% active | inhibition, % at 3.7 µM;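 active means inhibition above the screen-wide mean plus 3 SD, cut at about 13% in these data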;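 further: signal is the Cy5 over europium emission ratio at 671 and 618 nm; 0% = plate median of compound wells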
PRMT1 FP inh: PRMT1 methyltransferase inhibitors, primary screen, biochemical, fluorescence polarization; recombinant PRMT1, activity-based probe fluorescence polarization; inhibition, % at 2.79 µM; 370,000 tested, 1.3% active; AID 652257, 2013;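 active means inhibition above about 21% made by adding two undisclosed values, limit read from the data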
rCAG binder: binders of r(CAG) RNA repeats, primary screen, biochemical, fluorescence; r(CAG) RNA repeat, TO-PRO-1 dye displacement fluorescence; inhibition, % at 3 µM; 370,000 tested, 1.3% active; AID 651821, 2012;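 active means inhibition above the plate cutoff, the mean of all test compounds on that plate plus 3 SD, cut at about 35% in these data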;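 further: 0% = DMSO alone and 100% = 100 µM mitoxantrone as full dye displacement; higher means more dye released from RNA so lower well fluorescence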
HTRA1 inhibitor: HTRA1 serine protease inhibitors, primary screen, biochemical, fluorescence polarization, HTS; AID 504803, 2011; inhibition, % at 5.96 µM; 340,000 tested, 0.5% active; recombinant HTRA1, FP-rhodamine activity-based probe; in the data active means inhibition above about 36%;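 further: 0% = enzyme with DMSO and 100% = wells lacking enzyme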
Target sequence (Q92743 whole entry, looked up): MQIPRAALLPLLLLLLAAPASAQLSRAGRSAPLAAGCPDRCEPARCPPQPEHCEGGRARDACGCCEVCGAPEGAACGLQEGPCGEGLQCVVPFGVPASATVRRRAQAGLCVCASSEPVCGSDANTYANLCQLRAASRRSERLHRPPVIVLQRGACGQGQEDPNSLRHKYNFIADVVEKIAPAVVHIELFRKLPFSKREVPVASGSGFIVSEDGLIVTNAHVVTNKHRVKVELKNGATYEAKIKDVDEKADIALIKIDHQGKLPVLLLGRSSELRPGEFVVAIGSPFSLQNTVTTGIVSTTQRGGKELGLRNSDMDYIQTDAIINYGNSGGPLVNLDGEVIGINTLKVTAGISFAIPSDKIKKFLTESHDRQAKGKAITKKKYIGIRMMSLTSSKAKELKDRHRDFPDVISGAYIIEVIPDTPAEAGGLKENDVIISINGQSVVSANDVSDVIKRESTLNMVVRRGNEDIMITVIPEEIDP
DAGLB inh: DAGLB lipase inhibitors, primary screen, biochemical, fluorescence, HTS. HEK293T DAGLB membrane lysate, EnzChek fluorogenic substrate. 340,000 tested, 0.059% active. inhibition, % at 5.17 µM. Diacylglycerol lipase-beta (Homo sapiens), Q8NCG7. AID 504411, 2011; in the data active means inhibition above about 34%;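 further: 0% = enzyme with vehicle and 100% = wells lacking enzyme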
mABHD4 FP: ABHD4 inhibitors, primary screen, biochemical, fluorescence polarization, mouse; (Lyso)-N-acylphosphatidylethanolamine lipase (Mus musculus), Q8VD66; purified mABHD4, FP-Rh probe fluorescence polarization; inhibition, % at 8.92 µM; 370,000 tested, 0.54% active; AID 720543, 2013;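 active means inhibition exceeding the mean over every tested compound plus 3 SD, cut at about 30% in these data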;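 further: 0% = plate median of compound wells and 100% = S159A mutant with DMSO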
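Material: mouse ABHD4 enzyme, wild type; Benchmarks: S159A mutant high control, sample median low control; Buffer or medium: HEPES pH 7.0, NaCl, Pluronic buffer; Signal: fluorescence polarization; Read-out: percent inhibition of probe binding, normalized to plate controls; Timing: pre-incubation 45 min, probe exposure 60 min, at 25 °C; Dosing: 8.92 µM, single dose.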
rCAG binder conf: small molecules binding CAG repeat RNA – biochemical, fluorescence, confirmation. 4,300 tested, 70% active. r(CAG) RNA repeat, TO-PRO-1 dye displacement fluorescence. shares compounds with rCAG binder. inhibition, % at 3 µM;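 active means inhibition above a per-plate cutoff, the mean inhibition of sample wells plus 3 SD, cut at about 35% in these data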;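 further: loss of TO-PRO-1 fluorescence as compound displaces dye from 1x1 AA loop RNA; 0% = DMSO only wells and 100% = 100 µM mitoxantrone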
dCAG dye counter: displacement of TO-PRO-1 from CAG DNA duplex, counter-screen for rCAG RNA repeat binder project, biochemical, fluorescence, TO-PRO-1 dye, d(CAG) DNA oligo; inhibition, % at 3 µM; shares compounds with rCAG binder; d(CAG) DNA oligo TO-PRO-1 dye displacement; 4,300 tested, 94% active;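 active means inhibition above its plate's cutoff, the mean test-well inhibition plus 3 SD, cut at about 4.8% in these data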;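 further: 0% = DNA dye mix with DMSO and 100% = 100 µM mitoxantrone; hits displace the dye from DNA and so lower well fluorescence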
* = called active by the depositor; / = no result given. Rows were chosen to be rich in hits. Some 3.2% of all compounds tested hit in one or more screens of this group.

SMILES	LEDGF integ inh	PRMT1 FP inh	rCAG binder	HTRA1 inhibitor	DAGLB inh	mABHD4 FP	rCAG binder conf	dCAG dye counter
COc1cc(/C=C2\SC(=O)N(CC(=O)Nc3cccc(C)c3)C2=O)ccc1OC(C)C(=O)O (stereo unspecified)	-2.0	5.4	53.7*	-9.8	2.1	6.2	43.7*	14.0*
Cc1ccnc(NC(c2ccccc2)c2ccc3cccnc3c2O)c1 (stereo unspecified)	-2.6	9.3	7.4	15.3	3.1	11.9	/	/
CCOc1ccccc1C=C1SC(=S)N(CC)C1=O	0.3	-0.6	1.6	7.0	-2.8	-4.4	/	/
O=C(NCc1ccccc1)C(c1ccc(F)cc1)N1CCN(c2ccccc2F)CC1 (stereo unspecified)	-1.2	2.9	-2.4	/	/	-1.5	/	/
N#Cc1cccc(C(=O)N(CCc2ccccc2)Cc2cccs2)c1	-3.9	2.0	-6.3	-11.5	0.1	3.1	/	/
Cc1nc(C)c(-c2csc(Nc3cccc(O)c3)n2)s1	-1.4	3.8	4.1	-1.5	1.5	12.4	/	/
O=C(NN1CCOCC1)c1cn(-c2ccccc2)nc1-c1cccs1	0.4	3.4	-2.1	-5.0	1.1	4.2	/	/
O=C(/C=C/C(Cl)(Cl)Cl)Nc1ccc(Cl)cc1	-3.6	3.1	2.1	-24.0	-7.8	-5.0	/	/
CCc1nc(SCC(=O)Nc2cc(C)ccc2OC)c2c(C)c(C)sc2n1	2.9	2.3	34.9*	4.7	-3.9	-0.3	4.0	1.7
CCCCCCCCCCCCN1[C@@H](CC(=O)O)c2cc(F)ccc2S1(=O)=O	2.6	4.7	75.8*	-81.2	12.2	-8.6	67.8*	24.1*
CCC1COCCS(=O)(=O)N1Cc1ccccc1 (stereo unspecified)	-1.9	-3.2	-4.5	-1.3	0.4	0.2	/	/
Cc1c(C(=O)N(C)C)sc(NC(=O)c2cc([N+](=O)[O-])cc([N+](=O)[O-])c2)c1C#N	-2.6	-1.8	56.2*	4.3	19.3	7.9	37.2*	9.9*
CCOC(=O)c1c(C)[nH]c(C)c1C(=O)CSc1nc2ccccc2[nH]1	2.4	-1.4	-1.9	-4.8	-1.1	1.6	/	/
Cc1nnc(NS(=O)(=O)c2ccc(N)cc2)s1	-1.3	0.1	0.9	2.2	1.9	-4.7	/	/
CCOC(=O)C1=C(C)N=c2sc(=Cc3cc(Cl)c(OCC(=O)O)c(Cl)c3)c(=O)n2C1c1cccc(OC)c1 (stereo unspecified)	6.9	12.8	50.1*	/	/	-6.5	85.3*	54.2*
O=C(Nc1ccc([N+](=O)[O-])cc1)C(c1ccccc1)c1ccccc1	3.5	1.7	4.7	-37.0	-3.0	-17.1	/	/
O=c1c2ccccc2ncn1-c1ccc(Cl)cc1Cl	0.8	0.3	-5.9	/	/	1.7	/	/
CC(=O)c1cccc(NC(=O)C(OC(=O)c2ccccc2NS(=O)(=O)c2cccs2)c2ccccc2)c1 (stereo unspecified)	-1.6	0.6	42.7*	-45.0	-3.4	-58.7	36.2*	17.4*
CCCCCCCCN1[C@@H](CC(=O)O)c2cc(C(F)(F)F)ccc2S1(=O)=O	0.5	4.0	40.0*	-13.7	10.7	-10.9	26.2	3.7
COc1ccc(CCNC(=O)c2cccc(S(=O)(=O)N3CCCCC3)c2)cc1	6.6	-1.9	-0.8	0.2	-1.8	-5.0	/	/
O=S(=O)(Nc1ccc(-c2nc3cccnc3s2)cc1)c1cc(F)ccc1F	-4.3	0.7	44.8*	-3.1	0.1	0.6	35.3*	9.2*
Cc1ccc(NS(=O)(=O)c2ccccc2)c([N+](=O)[O-])c1	-3.9	0.8	3.0	5.5	1.0	-1.9	/	/
CCc1ccc(NC(=O)C(C)OC(=O)Cc2cc(OC)c(OC)c(OC)c2)cc1 (stereo unspecified)	-0.6	0.5	1.1	-2.5	0.3	0.9	/	/
Cc1cccc(NC(=O)CN2C(=O)S/C(=C\c3cccn3-c3cccc(C(=O)O)c3)C2=O)c1	7.0	5.8	83.7*	-69.6	5.1	-14.7	80.7*	48.7*
NS(=O)(=O)c1ccc(CCNC(=O)/C=C/c2cccc([N+](=O)[O-])c2)cc1	4.5	0.9	3.4	6.8	-3.7	-0.5	/	/
SMILES	LEDGF integ inh	PRMT1 FP inh	rCAG binder	HTRA1 inhibitor	DAGLB inh	mABHD4 FP	rCAG binder conf	dCAG dye counter
COc1ccc2nc(NNC(=O)c3cc(=O)c4ccccc4o3)sc2c1	-6.3	21.9*	36.1*	32.5	10.8	18.2	55.0*	19.2*
COC1=C/C(=C/c2c(N)n3nc(-c4ccc(C)cc4)sc3nc2=O)C=CC1=O	-4.1	1.5	62.6*	-20.7	16.5	-19.2	58.8*	19.1*
CCOC(=O)CC(=O)CSc1nc2c(sc(=S)n2-c2ccc(C)c(C)c2)c(=O)[nH]1	-0.6	-0.3	70.4*	-0.7	20.6	-20.0	63.0*	23.4*
FC(F)(F)c1ccc(Cl)c(NC2=NCCCCC2)c1	-2.9	0.3	-1.0	-0.8	2.2	2.1	/	/
O=C1c2cc(Cl)ccc2-c2c(O)cc(Cl)cc21	0.2	1.2	17.8	-11.4	11.4	10.5	/	/
Cc1ccccc1NC(=O)Cc1nc(COC(=O)c2cc(Br)ccc2O)cs1	0.9	4.8	1.9	-1.2	-2.3	17.7	/	/
O=C(Nc1cccc(S(=O)(=O)Nc2ccccc2Cl)c1)c1ccc(N2CCCC2)c([N+](=O)[O-])c1	-3.3	0.9	61.1*	-49.5	9.5	-49.9	43.6*	21.5*
O=C(O)CN1C(=O)/C(=C\c2ccccc2OCc2ccc(Cl)cc2Cl)SC1=S	-2.2	9.8	79.4*	-86.4	10.6	-26.2	89.8*	65.7*
CCN(CC)S(=O)(=O)c1ccc(C(=O)Nc2cc(S(=O)(=O)N3CCOCC3)ccc2O)cc1	-0.8	1.1	35.5*	7.8	2.0	-2.1	31.7	6.9*
COc1ccc2sc(N(CCCN(C)C)C(=O)c3ccc(S(=O)(=O)N(C)Cc4ccccc4)cc3)nc2c1	-3.9	-1.4	-5.9	-22.8	1.8	9.7	/	/
CCS(=O)(=O)C1=NN2C(=N)/C(=C\c3ccc(OC(=O)c4ccco4)c(OC)c3)C(=O)N=C2S1	-5.5	5.4	52.3*	-1.9	3.4	0.4	80.4*	47.2*
CCOc1cc(/C=N/N=C2/NC(=O)C(CC(=O)O)S2)ccc1OCc1ccccc1Cl (stereo unspecified)	-1.9	5.0	63.7*	-4.6	6.1	-11.1	46.0*	13.1*
